Assay results published in ChEMBL document CHEMBL1781905, “Discovery and optimization of N-acyl and N-aroylpyrazolines as B-Raf kinase inhibitors” (Bioorg Med Chem Lett, 2010).

Experiments:
[1] = biological target: T1, Serine/threonine-protein kinase B-raf (Homo sapiens, UniProt P15056, V600E); test: Inhibition of B-Raf V600E mutant-mediated ERK phosphorylation in human A375 cells after 3 hrs by immunoblotting method; format: cell-based, A-375; settings: in the assay text read “whole cell ELISA” for “immunoblotting method”
How it was run: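 A375 (B-Raf V600E) cells are seeded overnight, then exposed to inhibitors for 3 h at 37 °C. Cells are fixed, permeabilized and blocked overnight. They are probed 1 h with anti-phospho-ERK antibody, then with HRP-linked reagent. The TMB substrate is read as optical density at 650 nm.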

[2] = biological target: T1, Serine/threonine-protein kinase B-raf; test: Inhibition of human B-Raf V600E mutant after 3 hrs
How it was run: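 Radiometric assay using 20 nM B-Raf V600E. It measures phosphorylation of a biotinylated surrogate peptide by ³³P-ATP in 50 mM HEPES pH 7.5 with 10 mM DTT and 50 mM MnCl₂ at 30 °C for 3 h. The reaction is stopped with 100 mM EDTA, captured 2 h on a streptavidin FlashPlate and scintillation-counted.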

[3] = biological target: Vascular endothelial growth factor receptor 2 (Homo sapiens, UniProt P35968); test: Inhibition of KDR
[4] = biological target: Mast/stem cell growth factor receptor Kit (Homo sapiens, UniProt P10721); test: Inhibition of KIT2
[5] = biological target: Macrophage colony-stimulating factor 1 receptor (Homo sapiens, UniProt P07333); test: Inhibition of CSF1R
[6] = biological target: T2, Receptor-type tyrosine-protein kinase FLT3 (Homo sapiens, UniProt P36888); test: Inhibition of FLT3
T2 sequence (P36888 whole entry): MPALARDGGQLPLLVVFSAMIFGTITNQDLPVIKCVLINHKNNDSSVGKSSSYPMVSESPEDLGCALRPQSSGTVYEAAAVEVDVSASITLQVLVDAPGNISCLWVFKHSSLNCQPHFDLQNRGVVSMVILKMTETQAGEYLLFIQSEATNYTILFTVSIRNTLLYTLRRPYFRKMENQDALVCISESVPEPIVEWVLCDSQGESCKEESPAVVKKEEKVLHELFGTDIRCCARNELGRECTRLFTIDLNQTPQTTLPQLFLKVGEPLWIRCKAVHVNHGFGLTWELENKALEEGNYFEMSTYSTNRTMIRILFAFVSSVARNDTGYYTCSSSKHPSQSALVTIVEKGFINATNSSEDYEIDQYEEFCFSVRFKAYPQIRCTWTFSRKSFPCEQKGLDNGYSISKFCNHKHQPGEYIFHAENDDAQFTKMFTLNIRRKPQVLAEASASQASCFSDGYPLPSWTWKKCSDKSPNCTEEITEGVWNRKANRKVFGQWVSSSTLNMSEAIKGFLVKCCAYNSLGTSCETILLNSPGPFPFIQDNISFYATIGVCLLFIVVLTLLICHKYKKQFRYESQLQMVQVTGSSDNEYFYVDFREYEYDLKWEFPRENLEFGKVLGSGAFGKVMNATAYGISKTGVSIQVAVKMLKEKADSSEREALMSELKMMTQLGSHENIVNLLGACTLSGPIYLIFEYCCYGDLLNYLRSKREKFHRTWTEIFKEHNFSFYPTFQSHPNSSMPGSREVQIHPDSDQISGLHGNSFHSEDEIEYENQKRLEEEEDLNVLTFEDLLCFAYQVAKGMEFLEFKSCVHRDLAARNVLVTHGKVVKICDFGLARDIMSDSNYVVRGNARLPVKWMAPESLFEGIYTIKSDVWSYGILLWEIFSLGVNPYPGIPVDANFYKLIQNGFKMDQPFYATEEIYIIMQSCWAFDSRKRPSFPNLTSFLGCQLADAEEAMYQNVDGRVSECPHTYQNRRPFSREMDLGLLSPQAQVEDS

[7] = biological target: Fibroblast growth factor receptor 1 (Homo sapiens, UniProt P11362); test: Inhibition of FGFR1
[8] = biological target: RAC-beta serine/threonine-protein kinase (Homo sapiens, UniProt P31751); test: Inhibition of AKT2
[9] = species on record: Homo sapiens; test: Selectivity ratio of IC50 for wild type human B-Raf to IC50 for human B-Raf V600E mutant
[10] = Inhibition of CAMK2
[11] = Inhibition of PKA
[12] = biological target: Tyrosine-protein kinase Lck (Homo sapiens) (UniProt P06239); test: Inhibition of LCK
[13] = biological target: Cyclin-dependent kinase 1 (Homo sapiens, UniProt P06493); test: Inhibition of CDK1
[14] = biological target: Cyclin-dependent kinase 2 (Homo sapiens, UniProt P24941); test: Inhibition of CDK2
[15] = biological target: Serine/threonine-protein kinase Chk2 (Homo sapiens, UniProt O96017); test: Inhibition of Chk2
[16] = biological target: T3, Serine/threonine-protein kinase Chk1 (Homo sapiens, UniProt O14757); test: Inhibition of Chk1
T3 sequence (O14757 whole entry): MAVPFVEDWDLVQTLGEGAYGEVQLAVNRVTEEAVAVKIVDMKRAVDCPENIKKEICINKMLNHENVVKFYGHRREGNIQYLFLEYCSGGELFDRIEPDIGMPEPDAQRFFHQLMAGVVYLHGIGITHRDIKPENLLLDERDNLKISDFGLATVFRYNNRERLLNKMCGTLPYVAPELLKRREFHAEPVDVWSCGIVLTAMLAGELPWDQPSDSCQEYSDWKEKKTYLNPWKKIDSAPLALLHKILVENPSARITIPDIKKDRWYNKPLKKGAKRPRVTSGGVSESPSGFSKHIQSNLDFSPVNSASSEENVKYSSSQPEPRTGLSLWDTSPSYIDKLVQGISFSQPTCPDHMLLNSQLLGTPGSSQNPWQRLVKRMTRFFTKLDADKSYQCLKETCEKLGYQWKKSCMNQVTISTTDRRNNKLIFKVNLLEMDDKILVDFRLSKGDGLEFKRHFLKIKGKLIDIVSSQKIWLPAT

[17] = Inhibition of CK2

Sequence of Macrophage colony-stimulating factor 1 receptor (P07333 whole entry): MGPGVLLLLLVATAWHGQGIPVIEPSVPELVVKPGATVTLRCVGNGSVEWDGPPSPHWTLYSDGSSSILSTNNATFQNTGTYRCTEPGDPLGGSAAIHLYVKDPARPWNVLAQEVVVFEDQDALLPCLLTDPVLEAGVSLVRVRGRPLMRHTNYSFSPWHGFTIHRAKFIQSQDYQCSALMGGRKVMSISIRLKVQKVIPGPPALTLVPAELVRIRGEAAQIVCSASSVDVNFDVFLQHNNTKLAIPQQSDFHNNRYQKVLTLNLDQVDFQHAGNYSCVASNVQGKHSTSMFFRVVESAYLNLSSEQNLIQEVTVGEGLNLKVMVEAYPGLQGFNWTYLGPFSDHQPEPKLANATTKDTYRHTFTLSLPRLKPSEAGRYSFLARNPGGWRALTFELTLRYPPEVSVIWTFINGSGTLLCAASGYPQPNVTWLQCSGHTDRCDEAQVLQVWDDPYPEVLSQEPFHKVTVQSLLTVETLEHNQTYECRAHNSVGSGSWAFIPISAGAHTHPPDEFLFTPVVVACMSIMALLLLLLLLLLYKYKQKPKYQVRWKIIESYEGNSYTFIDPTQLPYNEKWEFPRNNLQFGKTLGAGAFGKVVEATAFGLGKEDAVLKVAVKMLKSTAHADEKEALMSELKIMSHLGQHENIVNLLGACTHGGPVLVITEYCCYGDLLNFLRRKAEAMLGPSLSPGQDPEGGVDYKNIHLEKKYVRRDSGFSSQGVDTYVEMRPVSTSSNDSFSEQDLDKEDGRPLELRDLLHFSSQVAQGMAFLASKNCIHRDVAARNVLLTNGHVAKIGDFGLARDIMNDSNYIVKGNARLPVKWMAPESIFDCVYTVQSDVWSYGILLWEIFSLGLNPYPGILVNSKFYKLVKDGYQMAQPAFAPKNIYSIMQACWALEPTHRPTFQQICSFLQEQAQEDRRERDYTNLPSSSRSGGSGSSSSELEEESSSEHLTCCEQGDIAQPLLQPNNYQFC
Sequence of Vascular endothelial growth factor receptor 2 (P35968 whole entry): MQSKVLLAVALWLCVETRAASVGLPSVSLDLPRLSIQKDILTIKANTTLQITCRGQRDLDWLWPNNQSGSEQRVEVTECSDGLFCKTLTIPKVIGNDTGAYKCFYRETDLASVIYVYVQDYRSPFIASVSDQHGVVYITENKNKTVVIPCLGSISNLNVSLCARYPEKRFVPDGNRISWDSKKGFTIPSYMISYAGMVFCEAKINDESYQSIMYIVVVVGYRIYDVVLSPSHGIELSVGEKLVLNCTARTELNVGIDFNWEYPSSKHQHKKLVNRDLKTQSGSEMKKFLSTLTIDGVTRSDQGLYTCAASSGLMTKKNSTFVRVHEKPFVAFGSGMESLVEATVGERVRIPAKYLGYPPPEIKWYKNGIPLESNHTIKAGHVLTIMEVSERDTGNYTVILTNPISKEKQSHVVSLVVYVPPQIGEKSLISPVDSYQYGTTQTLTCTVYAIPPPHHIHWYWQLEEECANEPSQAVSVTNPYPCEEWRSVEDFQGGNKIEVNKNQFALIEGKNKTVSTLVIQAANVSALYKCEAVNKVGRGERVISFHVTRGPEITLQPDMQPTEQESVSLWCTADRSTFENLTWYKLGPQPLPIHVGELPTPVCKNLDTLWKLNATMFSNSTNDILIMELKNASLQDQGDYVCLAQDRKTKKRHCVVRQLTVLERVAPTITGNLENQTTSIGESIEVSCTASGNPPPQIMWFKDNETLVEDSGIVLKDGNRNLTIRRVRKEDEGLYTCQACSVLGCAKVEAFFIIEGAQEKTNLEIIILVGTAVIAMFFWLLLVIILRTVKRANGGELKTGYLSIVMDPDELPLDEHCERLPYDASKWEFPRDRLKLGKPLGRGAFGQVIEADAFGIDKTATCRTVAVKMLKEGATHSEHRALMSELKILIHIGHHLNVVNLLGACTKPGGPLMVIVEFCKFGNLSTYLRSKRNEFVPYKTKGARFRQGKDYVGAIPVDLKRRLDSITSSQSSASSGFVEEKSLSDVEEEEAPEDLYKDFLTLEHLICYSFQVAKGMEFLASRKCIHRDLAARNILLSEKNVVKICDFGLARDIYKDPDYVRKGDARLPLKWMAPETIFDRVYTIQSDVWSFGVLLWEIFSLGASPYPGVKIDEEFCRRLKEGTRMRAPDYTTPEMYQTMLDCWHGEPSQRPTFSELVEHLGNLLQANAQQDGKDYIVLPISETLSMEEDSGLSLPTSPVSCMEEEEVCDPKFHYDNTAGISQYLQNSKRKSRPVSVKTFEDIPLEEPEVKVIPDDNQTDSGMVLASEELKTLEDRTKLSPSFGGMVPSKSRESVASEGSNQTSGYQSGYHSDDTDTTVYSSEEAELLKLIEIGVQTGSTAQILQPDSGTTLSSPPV
Sequence of RAC-beta serine/threonine-protein kinase (P31751 whole entry): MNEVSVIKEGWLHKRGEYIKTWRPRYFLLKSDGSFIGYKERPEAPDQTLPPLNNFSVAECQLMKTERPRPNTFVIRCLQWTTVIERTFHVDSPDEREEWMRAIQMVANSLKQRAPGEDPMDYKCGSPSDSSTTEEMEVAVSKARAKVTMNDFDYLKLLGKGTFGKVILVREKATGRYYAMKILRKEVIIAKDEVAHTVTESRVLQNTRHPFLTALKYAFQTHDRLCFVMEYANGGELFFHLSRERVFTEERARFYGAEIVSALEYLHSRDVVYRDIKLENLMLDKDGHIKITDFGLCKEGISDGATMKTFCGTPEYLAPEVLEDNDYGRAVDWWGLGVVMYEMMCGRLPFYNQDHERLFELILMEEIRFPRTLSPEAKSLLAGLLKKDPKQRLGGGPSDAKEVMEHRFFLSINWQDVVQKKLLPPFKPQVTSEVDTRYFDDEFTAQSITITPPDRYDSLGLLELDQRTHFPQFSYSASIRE
Sequence of Mast/stem cell growth factor receptor Kit (P10721 whole entry): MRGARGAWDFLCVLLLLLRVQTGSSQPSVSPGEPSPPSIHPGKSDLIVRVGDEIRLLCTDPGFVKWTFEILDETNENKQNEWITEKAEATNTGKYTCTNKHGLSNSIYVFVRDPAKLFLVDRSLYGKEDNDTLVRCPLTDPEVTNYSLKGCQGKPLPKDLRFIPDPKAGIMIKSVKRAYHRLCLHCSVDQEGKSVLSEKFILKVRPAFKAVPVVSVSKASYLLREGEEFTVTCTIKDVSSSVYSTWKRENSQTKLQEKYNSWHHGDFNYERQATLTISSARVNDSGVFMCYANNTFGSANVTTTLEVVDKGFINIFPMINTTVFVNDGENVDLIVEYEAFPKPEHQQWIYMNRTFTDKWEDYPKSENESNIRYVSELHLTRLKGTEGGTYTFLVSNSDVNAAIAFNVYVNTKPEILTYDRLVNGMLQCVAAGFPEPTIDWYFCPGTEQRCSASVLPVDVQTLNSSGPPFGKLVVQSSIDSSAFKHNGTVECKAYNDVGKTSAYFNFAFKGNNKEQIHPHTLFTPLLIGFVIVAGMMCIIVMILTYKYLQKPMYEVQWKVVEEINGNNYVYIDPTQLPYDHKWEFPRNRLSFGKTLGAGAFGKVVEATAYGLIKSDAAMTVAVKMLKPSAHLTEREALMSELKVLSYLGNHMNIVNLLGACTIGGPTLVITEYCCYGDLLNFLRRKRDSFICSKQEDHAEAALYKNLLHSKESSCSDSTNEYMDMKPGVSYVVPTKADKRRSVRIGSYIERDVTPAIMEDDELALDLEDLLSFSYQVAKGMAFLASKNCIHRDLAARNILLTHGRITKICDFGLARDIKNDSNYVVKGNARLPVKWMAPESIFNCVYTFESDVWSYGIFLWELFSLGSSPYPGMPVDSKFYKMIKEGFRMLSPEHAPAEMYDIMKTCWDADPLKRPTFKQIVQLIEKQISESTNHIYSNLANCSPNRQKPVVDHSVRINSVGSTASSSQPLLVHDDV
T1 sequence (P15056 2-766 V600E limits assumed): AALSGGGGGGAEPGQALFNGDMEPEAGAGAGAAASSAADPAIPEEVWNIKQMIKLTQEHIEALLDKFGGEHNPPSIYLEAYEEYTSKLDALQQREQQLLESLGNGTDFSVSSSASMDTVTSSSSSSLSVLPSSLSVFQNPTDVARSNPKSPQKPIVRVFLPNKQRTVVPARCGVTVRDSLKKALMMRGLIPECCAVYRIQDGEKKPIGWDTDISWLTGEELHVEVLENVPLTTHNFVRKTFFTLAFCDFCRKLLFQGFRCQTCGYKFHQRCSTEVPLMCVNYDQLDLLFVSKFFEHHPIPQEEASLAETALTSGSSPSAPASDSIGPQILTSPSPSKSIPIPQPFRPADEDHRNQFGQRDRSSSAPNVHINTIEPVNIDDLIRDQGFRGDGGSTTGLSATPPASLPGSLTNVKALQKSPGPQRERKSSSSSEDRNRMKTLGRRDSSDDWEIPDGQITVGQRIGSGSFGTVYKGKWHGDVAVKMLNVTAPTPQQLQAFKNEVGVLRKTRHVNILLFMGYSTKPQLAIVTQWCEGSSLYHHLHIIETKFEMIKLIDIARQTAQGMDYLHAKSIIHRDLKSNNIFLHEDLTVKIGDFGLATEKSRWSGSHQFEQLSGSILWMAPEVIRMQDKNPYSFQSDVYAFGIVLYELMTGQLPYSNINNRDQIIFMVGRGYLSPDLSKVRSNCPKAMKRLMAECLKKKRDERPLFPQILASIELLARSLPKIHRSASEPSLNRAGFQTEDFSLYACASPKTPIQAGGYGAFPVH
Sequence of Cyclin-dependent kinase 1 (P06493 whole entry): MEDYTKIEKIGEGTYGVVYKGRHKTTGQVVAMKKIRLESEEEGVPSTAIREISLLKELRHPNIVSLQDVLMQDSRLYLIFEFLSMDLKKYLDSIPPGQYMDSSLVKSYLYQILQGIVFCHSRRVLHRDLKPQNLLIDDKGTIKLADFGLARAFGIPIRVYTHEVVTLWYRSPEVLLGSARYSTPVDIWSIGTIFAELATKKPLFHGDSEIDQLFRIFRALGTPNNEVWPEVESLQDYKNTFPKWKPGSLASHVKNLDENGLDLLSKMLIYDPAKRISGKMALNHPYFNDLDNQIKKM

Structure (SMILES) | IC50 [1] [nM] | IC50 [2] [nM] | other results
O=S(=O)(c1ccc(-c2cccnc2)s1)N1N=C(c2cccnc2)CC1c1ccccc1O (configuration not stated) | > 10000 | 2000 | –
O=C(c1cc(F)cc(C(F)(F)F)c1)N1N=C(c2cccnc2)CC1c1ccccc1O (configuration not stated) | 9500 | 110 | –
O=C(c1ccc(-c2ccc(Cl)cc2)s1)N1N=C(c2cccnc2)CC1c1ccccc1O (configuration not stated) | – | 140 | –
O=C(c1ccc(F)c(C(F)(F)F)c1)N1N=C(c2cccnc2)CC1c1ccccc1O (configuration not stated) | 3800 | 200 | –
O=C(c1ccccc1-c1ccc(F)cc1)N1N=C(c2cccnc2)CC1c1ccccc1O (configuration not stated) | – | > 10000 | –
O=C(c1ccc(F)cc1C(F)(F)F)N1N=C(c2cccnc2)CC1c1ccccc1O (configuration not stated) | – | > 10000 | –
O=C(c1ccc(C(F)(F)F)c(F)c1)N1N=C(c2cccnc2)CC1c1ccccc1O (configuration not stated) | – | 660 | –
O=C(c1cccc2c(F)cccc12)N1N=C(c2cccnc2)CC1c1ccccc1O (configuration not stated) | – | > 10000 | –
N#Cc1ccccc1S(=O)(=O)N1N=C(c2cccnc2)CC1c1ccccc1O (configuration not stated) | – | 450 | –
O=C(CC1CC1)N1N=C(c2cccnc2)CC1c1ccccc1O (configuration not stated) | 8000 | 83 | –
O=C(c1cccc(C(F)(F)F)c1F)N1N=C(c2cccnc2)CC1c1ccccc1O (configuration not stated) | – | > 10000 | –
O=C(c1ccccc1Oc1ccccc1)N1N=C(c2cccnc2)CC1c1ccccc1O (configuration not stated) | – | > 10000 | –
O=C(c1ccc([N+](=O)[O-])o1)N1N=C(c2cccnc2)CC1c1ccccc1O (configuration not stated) | – | 130 | –
O=C(c1ccc(-c2cccnc2)s1)N1N=C(c2cccnc2)CC1c1ccccc1O (configuration not stated) [listing 1 of 2 here] | – | – | Ratio IC50 [9]: < 2
O=C(c1cc(-c2ccc(Cl)cc2)cs1)N1N=C(c2cccnc2)CC1c1ccccc1O (configuration not stated) | – | 216 | –
O=C(c1cccc(Oc2ccccc2)c1)N1N=C(c2cccnc2)CC1c1ccccc1O (configuration not stated) | – | 156 | –
O=C(c1cncc(-c2cccs2)c1)N1N=C(c2cccnc2)CC1c1ccccc1O (configuration not stated) | > 10000 | 260 | –
Cc1ccc(-c2ccc(C(=O)N3N=C(c4cccnc4)CC3c3ccccc3O)o2)cc1 (configuration not stated) | 2400 | 58 | –
O=C(c1ccc(-c2cccnc2)s1)N1N=C(c2cccnc2)CC1c1ccccc1O (single isomer, unassigned; early eluting) | 14000 | 1200 | –
O=C(c1ccco1)N1N=C(c2cccnc2)CC1c1ccccc1O (configuration not stated) | – | – | IC50 [10]: > 10000 nM; IC50 [3]: > 10000 nM; IC50 [11]: > 10000 nM; IC50 [12]: > 10000 nM; IC50 [4]: > 10000 nM; IC50 [5]: > 10000 nM; IC50 [6]: > 10000 nM; IC50 [7]: > 10000 nM; IC50 [13]: > 10000 nM; IC50 [14]: > 10000 nM; IC50 [15]: > 10000 nM; IC50 [16]: > 10000 nM; IC50 [17]: > 10000 nM

The next lines start with results.

IC50 [1] [nM] | IC50 [2] [nM] | Structure (SMILES) | other results
3700 | 18 | COc1ccc(-c2ccc(C(=O)N3N=C(c4cccnc4)CC3c3ccccc3O)o2)cc1 (configuration not stated) | –
1300 | 37.9 | Cc1nc(-c2ccccc2)sc1C(=O)N1N=C(c2cccnc2)CC1c1ccccc1O (configuration not stated) | –
3500 | 25.7 | CCOc1cccc2cc(C(=O)N3N=C(c4cccnc4)CC3c3ccccc3O)oc12 (configuration not stated) | IC50 [3]: > 10000 nM; IC50 [4]: > 10000 nM; IC50 [5]: > 10000 nM; IC50 [6]: > 10000 nM; IC50 [7]: > 10000 nM; IC50 [8]: > 10000 nM
460 | 15.4 | COc1ccc(-c2cc(C(=O)N3N=C(c4cccnc4)CC3c3ccccc3O)no2)cc1 (configuration not stated) | –
> 10000 | 28 | O=C(c1cccc(-n2cnnn2)c1)N1N=C(c2cccnc2)CC1c1ccccc1O (configuration not stated) | –
710 | 6.5 | Cc1nc(-c2cnccn2)sc1C(=O)N1N=C(c2cccnc2)CC1c1ccccc1O (configuration not stated) | –
810 | 8 | O=C(c1cc(-c2ccccc2)on1)N1N=C(c2cccnc2)CC1c1ccccc1O (configuration not stated) | –
1500 | 24.2 | O=C(c1cccs1)N1N=C(c2cccnc2)CC1c1ccccc1O (configuration not stated) | IC50 [3]: > 10000 nM; IC50 [4]: > 10000 nM; IC50 [5]: > 10000 nM; IC50 [6]: > 10000 nM; Ratio IC50 [9]: < 2; IC50 [7]: > 10000 nM; IC50 [8]: > 10000 nM
8700 | 42 | O=C(c1cccc(-n2cccn2)c1)N1N=C(c2cccnc2)CC1c1ccccc1O (configuration not stated) | IC50 [3]: > 10000 nM; IC50 [4]: > 10000 nM; IC50 [5]: > 10000 nM; IC50 [6]: > 10000 nM; IC50 [7]: > 10000 nM; IC50 [8]: > 10000 nM
61 | 9.1 | O=C(c1cn2c(n1)sc1ccccc12)N1N=C(c2cccnc2)CC1c1ccccc1O (configuration not stated) | –
130 | 14.3 | O=C(c1cc(-c2ccccc2O)on1)N1N=C(c2cccnc2)CC1c1ccccc1O (configuration not stated) | –
940 | 8.1 | Cc1nc(-c2cccnc2)sc1C(=O)N1N=C(c2cccnc2)CC1c1ccccc1O (configuration not stated) | –
600 | 8.6 | O=C(c1cc(-c2ccc3c(c2)OCO3)on1)N1N=C(c2cccnc2)CC1c1ccccc1O (configuration not stated) | –
240 | 10.7 | O=C(c1cc(-c2ccc3c(c2)OCCO3)n[nH]1)N1N=C(c2cccnc2)CC1c1ccccc1O (configuration not stated) | –
2000 | 22.6 | O=C(c1ccc[nH]1)N1N=C(c2cccnc2)CC1c1ccccc1O (configuration not stated) | IC50 [3]: > 10000 nM; IC50 [4]: > 10000 nM; IC50 [5]: > 10000 nM; IC50 [6]: > 10000 nM; IC50 [7]: > 10000 nM; IC50 [8]: > 10000 nM
1700 | 16 | O=C(c1ccc(-c2ccccc2)o1)N1N=C(c2cccnc2)CC1c1ccccc1O (configuration not stated) | –
970 | 5.6 | O=C(c1cc(-c2ccco2)on1)N1N=C(c2cccnc2)CC1c1ccccc1O (configuration not stated) | –
350 | 7 | O=C(c1[nH]nc2c1CCC2)N1N=C(c2cccnc2)CC1c1ccccc1O (configuration not stated) | –
280 | 15 | O=C(c1ccc(-c2cccnc2)s1)N1N=C(c2cccnc2)CC1c1ccccc1O (single isomer, unassigned; later eluting) | –
1400 | 7.9 | O=C(c1ccc(Br)o1)N1N=C(c2cccnc2)CC1c1ccccc1O (configuration not stated) | IC50 [3]: > 10000 nM; IC50 [4]: > 10000 nM; IC50 [5]: > 10000 nM; IC50 [6]: > 10000 nM; IC50 [7]: > 10000 nM; IC50 [8]: > 10000 nM
180 | 18.7 | O=C(c1ccc(-c2cccnc2)s1)N1N=C(c2cccnc2)CC1c1ccccc1O (configuration not stated) [listing 2 of 2 here] | –
920 | 6.9 | O=C(c1cc2c(s1)CCC2)N1N=C(c2cccnc2)CC1c1ccccc1O (configuration not stated) | –
1100 | 41.5 | O=C(c1ccc(-c2ccccc2)[nH]1)N1N=C(c2cccnc2)CC1c1ccccc1O (configuration not stated) | –
410 | 10.3 | O=C(c1cc(-c2cccs2)n[nH]1)N1N=C(c2cccnc2)CC1c1ccccc1O (configuration not stated) | –
1100 | 8 | O=C(c1cc(-c2ccccc2)no1)N1N=C(c2cccnc2)CC1c1ccccc1O (configuration not stated) | –
930 | 6.7 | COc1cccc(-c2cc(C(=O)N3N=C(c4cccnc4)CC3c3ccccc3O)no2)c1 (configuration not stated) | –
